# Bioassay records: PubChem BioAssay, Johns Hopkins Ion Channel Center
# MrgX1 PAM: human MrgX1 positive allosteric modulation, primary screen; B-score at 10 µM; 310,000 compounds, 0.63% hits; AID 588675; Q96LB2; MrgX1-HEK293, Fluo-4 calcium flux, FDSS; stronger effect = higher value;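 active means plate-corrected calcium response at least 3 library SD above typical, normal starting fluorescence, not activating the receptor alone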;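 further: compound read alongside a low EC10 to EC30 dose of BAM8-22 agonist; peak minus trough fluorescence over baseline measured at the second addition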
# Target sequence (Q96LB2 whole entry, looked up): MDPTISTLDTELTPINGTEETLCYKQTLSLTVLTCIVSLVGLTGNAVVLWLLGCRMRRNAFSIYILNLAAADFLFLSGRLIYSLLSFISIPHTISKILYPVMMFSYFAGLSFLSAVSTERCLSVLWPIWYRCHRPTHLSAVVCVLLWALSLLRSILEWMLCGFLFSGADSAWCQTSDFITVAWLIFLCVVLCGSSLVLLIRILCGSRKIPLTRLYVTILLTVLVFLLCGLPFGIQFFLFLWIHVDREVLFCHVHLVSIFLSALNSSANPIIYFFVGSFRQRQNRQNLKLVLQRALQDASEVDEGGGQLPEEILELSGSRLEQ
# MrgX1 antagonist: blocks BAM8-22 activation of human MrgX1 receptor; B-score at 10 µM; Q96LB2; 310,000 compounds, 1.3% hits; MRGX1-HEK293 calcium flux, Fluo-4, BAM8-22 antagonism; stronger effect = lower value;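 active means calcium-response B-score plate-corrected more than 3 library SD below zero, starting fluorescence within 5 deviations, no agonist response on first addition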;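 further: peak minus trough fluorescence over baseline after final BAM8-22 challenge near maximal dose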
# RGS4 inh: human RGS4 inhibition | HEK293 M3R/RGS4 inducible, Fluo-4 calcium flux; stronger effect = higher value; triggered by carbachol at its EC20 | P49798 | AID 463165 | B-score at 10 µM | 310,000 compounds, 0.45% hits;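 active means B-score, a plate-corrected calcium signal, over three deviations above library mean, with baseline fluorescence within five deviations of library mean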;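 further: RGS4 expression induced by doxycycline in cells with stable M3 receptor; B-score is computed from the integrated fluorescence ratio over baseline after carbachol; higher B-score means a larger calcium signal and so more RGS4 inhibition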
# MrgX1 agonist: activates human MrgX1 receptor signaling. Q96LB2. MrgX1-HEK293 cells, Fluo-4 calcium fluorescence, agonist mode; stronger effect = higher value. B-score at 10 µM. 310,000 compounds, 0.44% hits;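 active means calcium response B-score plate-corrected fluorescence ratio at least 3 library SD, with starting fluorescence B-score inside 5 SD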
#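 Test system: Stable human MrgX1 HEK293 cell line | Schedule: Overnight plating before 1 h dye loading | Read-out basis: Baseline-normalised fluorescence change ratio, B-scored | Detection: Kinetic calcium dye fluorescence, Fluo-4 NW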
# RGS4 act: potentiators or activators of RGS4 | HEK293 M3R/inducible RGS4, carbachol calcium flux Fluo4; stronger effect = lower value | B-score at 10 µM | 310,000 compounds, 0.92% hits;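 active means B-score of the integrated calcium signal more than 4 SD below the library mean, with starting fluorescence not abnormally high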;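 further: negative B-score means reduced calcium response which marks RGS4 activation or potentiation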
#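 Detection: kinetic calcium fluorescence imaging with Fluo4-AM dye, 2 µM / Material: HEK293 cells with stable M3R and inducible RGS4 / Schedule: recording 10 s baseline at 1 Hz, 100 s post-agonist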
# Numbers without * were called inactive; i = inactive; / = no result shown. Shown are actives, neighbours in structure and some others; about 3.5% of the full set was active somewhere.
SMILES,MrgX1 PAM,MrgX1 antagonist,RGS4 inh,MrgX1 agonist,RGS4 act
C[N+]1(C)CCC(=C2c3ccccc3CC(=O)c3sccc32)CC1,i,i,i,i,-8.35*
Cc1cc(Br)ccc1NC(=O)CN(C)Cc1cccs1,i,i,i,i,i
CCc1ccc(OCCNC(=O)c2ccccc2SCc2ccc(F)cc2)cc1,i,i,i,i,i
CC(NC(=O)COC(=O)CCc1ccccc1)c1ccccc1 (configuration not stated),i,i,i,i,i
CC(C)CCn1c(COc2ccccc2)n[nH]c1=S,i,i,i,i,-7.12*
Cc1cc(N2CCCC2)ccc1/C=C1\NC(=S)N(C)C1=O,i,i,i,44.3*,i
CC(=O)Nc1ccc(/C=N/N2C(=O)NC(C)(c3ccc(OC(F)F)cc3)C2=O)cc1 (configuration not stated),i,i,i,30.6*,-6.95*
NS(=O)(=O)c1ccc2nc(NC(=O)c3ccncc3)sc2c1,i,i,i,i,i
COc1cccc(/C=N/NC(=O)N/N=C/c2cccc(OC)c2O)c1O,i,i,i,i,-7.91*
CS(=O)(=O)N1CCN(C(=O)Cc2ccc(Br)cc2)CC1,i,i,i,i,i
Cc1ccc(C)c(NC(=O)C2CC=CCC2C(=O)O)c1 (configuration not stated),i,i,i,i,i
O=C(NC(C(=O)N/N=C/c1cccnc1)c1n[nH]c(=O)c2ccccc12)c1ccccc1 (configuration not stated),i,i,i,35.9*,i
O=C(c1cccc(-n2cccc2)c1)N1CCN(S(=O)(=O)c2ccccc2)CC1,i,i,i,i,i
O=C(COc1ccccc1)Nc1nnc(-c2ccc(F)cc2)o1,i,i,i,i,i
O=C(NC(=S)NCCC1=CCCCC1)c1cccnc1,i,i,i,i,i
CC(C)CC(=O)O/N=C1\C(=O)N(c2ccccc2)c2ccccc21,i,i,i,i,i
CCOC(=O)N1CCN(Cc2cc(=O)oc3cc4c(cc23)CCC4)CC1,i,i,i,33*,i
CC(C)Cn1c(=O)c(C(=O)Nc2ccncc2)c(O)c2ccccc21,i,i,i,i,-8.92*
CC1CCC(C(C)C)C(OC(=O)Cn2c(-c3ccc(F)cc3)[n+](C)c3ccccc32)C1 (configuration not stated),i,-5.79*,/,i,/
COc1ccc(OC)c(-c2cc(C(=O)N3CCN(c4ncccn4)CC3)c3ccccc3n2)c1,i,i,i,i,-7.12*
CC1(C)CC(=O)C(N=Nc2ccc(-c3ccccc3)cc2)=C(O)C1,i,i,i,i,i
COC(=O)C1=C(C)NC(=O)C1(NC(=O)c1cccnc1)C(F)(F)F (configuration not stated),i,i,i,i,i
CC(=O)Nc1ccc(CN2CCN(CCc3ccccc3)C(CCO)C2)cc1 (configuration not stated),i,i,i,i,i
CN1CCN(C2=C(Cl)C(=O)C(c3cnc(N4CCCCC4)s3)=C(Cl)C2=O)CC1,i,i,i,i,-7.12*
Cc1sc(NC(=O)c2ccco2)c(C(c2cccnc2)N2CCC(C)CC2)c1C (configuration not stated),i,i,i,i,-7.93*
SMILES,MrgX1 PAM,MrgX1 antagonist,RGS4 inh,MrgX1 agonist,RGS4 act
CCc1sc(C(=O)Nc2ccc3c(c2)OCCO3)cc1Br,i,i,i,i,i
Cc1ccc(S(=O)(=O)N/N=C/c2cccc3c2OCCO3)cc1,i,i,i,i,i
S=c1[nH]nc(-c2cc(-c3ccccc3)n[nH]2)n1/N=C/C(Br)=C/c1ccccc1,i,i,i,i,i
Cc1ccc(C(=O)NC2(O)C(=O)c3ccccc3C2=O)cc1C,i,i,i,i,i
COc1cc(SC)ccc1C(=O)Nc1c(C)cccc1C,i,i,i,i,i
c1ccc(-c2cn(-c3ccccc3)c3ncnc(N4CCCCC4)c23)cc1,i,i,i,i,i
